# Assays:
# [1] = melting temperature; fluorescence melt of hairpins on a sequencing array, two-state fit, raised by 9.35 °C to match UV melts; conditions: sodium 0.088 M
# Summary of the method: (§1)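 To match UV melts, fitted temperatures were raised by 9.35 °C. These fits were bootstrapped two-state models that gave melting temperature and folding enthalpy, combined by inverse variance over four replicates. The input was normalised Cy3 fluorescence of library hairpins with annealed Cy3 and quencher oligos on a sequenced MiSeq flow cell, imaged in 50 mM Na-HEPES pH 8.0, 25 mM NaCl in 2.5 °C steps up to 60 °C.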
# [2] = folding enthalpy; higher = less favourable; fluorescence melt of hairpins on a sequencing array, two-state fit; conditions: sodium 0.088 M
# Summary of the method: as §1
Sequence,Tm [1],folding enthalpy [2]
GTATGTGGAAACACATGC (.(((((....))))).),47.9 °C,-24.3 kcal/mol
GGGTTGACGAAAGTCCCC (((..(((....)))))),42.5 °C,-20.6 kcal/mol
GCTCAGCGAAAGCCTAGC (((..((....))..))),36.1 °C,-19.7 kcal/mol
GCATAGGGAAACCTATAC (.(((((....))))).),27.8 °C,-14.4 kcal/mol
GCTACGCGAAAGCGATGC ((..(((....)))..)),50 °C,-18.3 kcal/mol
GAGTAGAAATACTC (((((....))))),36.5 °C,-16.7 kcal/mol
GCGGGGCGAAAGCGTCGC (((..((....))..))),67.8 °C,-36 kcal/mol
GCTAAAGGAAACTTTAGC (((((((....))))))),53.7 °C,-37.4 kcal/mol
GCTATCCCGAAAGGGAGC (((..(((....)))))),38.9 °C,-11.7 kcal/mol
GCCGAACGAAAGTTTGGC (((.(((....))).))),66 °C,-35.2 kcal/mol
GATTTGGGAAACCAAACC (.(((((....))))).),34 °C,-19.4 kcal/mol
GTATCTGGAAACAGATAC (((((((....))))))),56.1 °C,-39.5 kcal/mol
GAGTACGAAAGTAGCCTC ((((((....)))..))),27.3 °C,-11.8 kcal/mol
GCTACGCGAAAGCGAGGC ((..(((....)))..)),53.3 °C,-15.1 kcal/mol
GGAACTCGAAAGAGATCC (((.(((....))).))),49.5 °C,-34.4 kcal/mol
GTTGGTGGAAACACCGAC ((.((((....)))).)),53.4 °C,-39 kcal/mol
GGACGGCGAAAGCCTCC (((.(((....)))))),53.5 °C,-16.4 kcal/mol
GCCTTTCGAAAGAATGGC (((.(((....))).))),53 °C,-42.6 kcal/mol
GTCCTCGGAAACGAGAAC ((.((((....)))).)),39.7 °C,-20.7 kcal/mol
GGTCCCGAAAGGGGTACC ((((((....)))..))),44.9 °C,-17.2 kcal/mol
GATCTTGTCGAAGATC ((((((....)))))),46.4 °C,-27.4 kcal/mol
GATCAAGTCTTGATC ((((((...)))))),46.2 °C,-30.4 kcal/mol
GATCACTTCAGTGATC ((((((....)))))),63.9 °C,-46.6 kcal/mol

Sequence,Tm [1],folding enthalpy [2]
GCATCGGGAAACTGGTGC (((.(.(....).).))),42.7 °C,-29 kcal/mol
GAACAGGAAACTGTTC ((((((....)))))),52.9 °C,-38.4 kcal/mol
GATCATCTTATGATC ((((((...)))))),49.8 °C,-34.7 kcal/mol
GTCAACACGAAAGTGGAC (((..(((....)))))),38.6 °C,-19.3 kcal/mol
GATCTCACTGAGATC ((((((...)))))),52.1 °C,-34 kcal/mol
GATCTTACAGAAGATC ((((((....)))))),38.4 °C,-31.8 kcal/mol
GTGATGGGAAACCATTAC ((.((((....)))).)),43.5 °C,-31.1 kcal/mol
GTCTTCGAAAGAACAGAC ((((((....)))..))),28.3 °C,-16.6 kcal/mol
GAGGTTGGAAACAGCTTC ((.(.((....)).).)),39.9 °C,-36 kcal/mol
GGCTCCGAAAGGAAGCC ((((((....))).))),64.1 °C,-37.7 kcal/mol
GGATCCGAAAGGACATCC ((((((....)))..))),37.2 °C,-17.6 kcal/mol
GATCCACACGTGGATC ((((((....)))))),59 °C,-35.1 kcal/mol
GGGACCCGAAAGGGCCCC (((.(((....))).))),67.8 °C,-23.6 kcal/mol
GCGTCTATACGC ((((....)))),54.6 °C,-25 kcal/mol
GATCTCAGTAGAGATC ((((((....)))))),54.1 °C,-37.4 kcal/mol
GCGTGCTGACGC ((((....)))),58.2 °C,-18.1 kcal/mol
GTCTATGGAAACATGGAC (((.(((....))).))),45.6 °C,-31.1 kcal/mol
GGAAAAGCGAAAGCTTCC (((..(((....)))))),40.5 °C,-15.1 kcal/mol
GTCAACCGAAAGGTCGAC (((.(((....))).))),50.9 °C,-35.1 kcal/mol
GTCGCAGGAAACTGTGAC (((.(((....))).))),53.9 °C,-42.4 kcal/mol
GATCGTGCAGACGATC ((((((....)))))),58.9 °C,-40.9 kcal/mol
GTCGTGAAAACGAC (((((....))))),60.8 °C,-30.5 kcal/mol
GGGCACCGAAAGGTACCC (((.(((....))).))),56.7 °C,-35.1 kcal/mol

Sequence,Tm [1],folding enthalpy [2]
GAAGCGCGAAAGCGTTTC (((.(((....))).))),56 °C,-23.1 kcal/mol
GCGGGTGGAAACACCTGC ((.((((....)))).)),59.1 °C,-37.5 kcal/mol
GCCGCGCGAAAGCGATGC ((..(((....)))..)),45.3 °C,-15.2 kcal/mol
GATCTCAACCGAGATC ((((((....)))))),51.9 °C,-45.1 kcal/mol
GGGTGCGGAAACGCGCTC (.(.(((....))).).),57.2 °C,-16.5 kcal/mol
GTCATAACGAAAGTTGAC (((..(((....)))))),37.2 °C,-24.4 kcal/mol
GTGCGTCCGAAAGGACAC (((..(((....)))))),60.4 °C,-9.8 kcal/mol
GTCAGTGGAAACATTGAC ((((.((....)).)))),45.3 °C,-29.2 kcal/mol
GCACCTGGAAACAGATGC (((.(((....))).))),44 °C,-28.4 kcal/mol
GAAGCGACGAAAGTCTTC (((..(((....)))))),27.9 °C,-9.61 kcal/mol
GACAGTGGAAACACTATC ((.((((....)))).)),29.5 °C,-15.9 kcal/mol
GGTTGTCGAAAGACGACC (((.(((....))).))),58.8 °C,-39.9 kcal/mol
GGTTGTCGAAAGACTACC (((.(((....))).))),52 °C,-46 kcal/mol
GAAGTACGAAAGTATTTC (((.(((....))).))),40.5 °C,-28.9 kcal/mol
GTCCACCGAAAGGTGAC (((.(((....)))))),46.1 °C,-12.5 kcal/mol
GATCTATTTGTAGATC ((((((....)))))),45.2 °C,-35 kcal/mol
GCGGGGACGAAAGTCCGC (((..(((....)))))),58.5 °C,-13.2 kcal/mol
GTTGAGGGAAACTTCAGC (.(((.(....).))).),31.7 °C,-16.6 kcal/mol
GGTCACGAAAGTGACACC ((((((....)))..))),52 °C,-7.64 kcal/mol
GATCGCGAAAGCGCGATC ((((((....)))..))),64.1 °C,-30.8 kcal/mol
GGAGTCGGAAACGGCTCC ((((.((....)).)))),61 °C,-45.8 kcal/mol
GGTACACCGAAAGGTACC (((..(((....)))))),41.1 °C,-20.5 kcal/mol
CGACACCGGAAACGGTCG (((..(((....)))))),42 °C,-13.7 kcal/mol

Sequence,Tm [1],folding enthalpy [2]
GACGCGGGAAACCGCATC ((.((((....)))).)),40.1 °C,-13.4 kcal/mol
GTTTTGGGAAACCAAAAC (((((((....))))))),57.5 °C,-43.5 kcal/mol
GCTCAGCGAAAGCTTTGC ((..(((....)))..)),38.6 °C,-14.4 kcal/mol
GCGAAGACGAAAGTCCGC (((..(((....)))))),52.4 °C,-31.9 kcal/mol
GCACTTGGAAACAAGCGC ((.((((....)))).)),49.5 °C,-45 kcal/mol
GTCACCGAAAGGTAAGAC ((((((....)))..))),39 °C,-19.6 kcal/mol
GAAACCGGAAACGGTTCC (.(((((....))))).),41.4 °C,-13.4 kcal/mol
GGATAGCGAAAGCTCTCC (((.(((....))).))),45.4 °C,-30.9 kcal/mol
GGGTGTGGAAACACGTCC ((..(((....)))..)),40.1 °C,-13.6 kcal/mol
GGCAGAGGAAACCCTGCC (((((.(....).))))),53.3 °C,-37.8 kcal/mol
GCTCCACGAAAGTGCAGC (((.(((....))).))),46.2 °C,-22.1 kcal/mol
GGGGTAGGAAACTACCCC (((((((....))))))),67.2 °C,-25.7 kcal/mol
GCTCGCGAAAGCGTTAGC ((((((....)))..))),45.9 °C,-14.1 kcal/mol
GGACGCGAAAGCGGTTCC ((((((....)))..))),45.7 °C,-11.6 kcal/mol
GAGCGAGGAAACTCGCCC (.(((((....))))).),53.6 °C,-7.21 kcal/mol
GATGACCGAAAGGTATC (((.(((....)))))),34.7 °C,-16.6 kcal/mol
GAAGTTGGAAACAACTCC (.(((((....))))).),34.1 °C,-19.2 kcal/mol
GATCAGCTGGCTGATC ((((((....)))))),64.4 °C,-34.1 kcal/mol
GGAAATCGAAAGATTCC (((.(((....)))))),40.4 °C,-20.9 kcal/mol
GTGATGAAAATCAC (((((....))))),49.6 °C,-22.8 kcal/mol
GATCGGTGCCCGATC ((((((...)))))),58 °C,-40.8 kcal/mol
GTGGGCGAAAGCCTCAC ((((((....))).))),51.9 °C,-15.5 kcal/mol
GATCATATTAATGATC ((((((....)))))),47.9 °C,-34.1 kcal/mol

# — the array DNA melting data of Ke et al. (doi:10.1101/2024.01.08.574731)
